Data reported in ChEMBL document CHEMBL1124567, “2,4-Diamino-5-benzylpyrimidines and analogues as antibacterial agents. 11. Quinolylmethyl analogues with basic substituents conveying specificity” (J Med Chem, 1989).
Converted amounts (≈) assume the structure as drawn.

How the values were obtained:
[1] = Dissociation constant of compound at 25 degree C; format: physicochemical
Staphylococcus aureus = test: Comparative in vitro antibacterial activity of compound with trimethoprim against Staphylococcus aureus CN491; format: functional
Outline: (§1)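 Activity is expressed relative to trimethoprim as the reference, with values above 1 meaning lower activity than the reference. Dilutions were threefold (1:3), and a difference of ± one dilution was not treated as significant.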

Vibrio cholerae = test: Comparative in vitro antibacterial activity of compound with trimethoprim against Vibrio cholerae ATCC 14035; format: functional
Outline: (§2)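 In vitro activity given as a ratio to trimethoprim, which is tested alongside; values above 1 mean lower activity than trimethoprim. Compounds were tested in serial 1:3 dilutions, and a difference of ±one dilution is treated as not significant.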

Proteus mirabilis = test: Comparative in vitro antibacterial activity of compound with trimethoprim against Proteus mirabilis S2409; format: functional; outline: as §1
Enterococcus faecalis = test: Comparative in vitro antibacterial activity of compound with trimethoprim against Streptococcus faecalis CN478; format: functional; outline: as §1
[2] = system: Bordetella bronchiseptica; test: Comparative in vitro antibacterial activity of compound with trimethoprim against Bordetella bronchiseptica CN385; format: functional; outline: as §1
Escherichia coli = test: Comparative in vitro antibacterial activity of compound with trimethoprim against Escherichia coli CN314; format: functional; outline: as §1
Shigella flexneri = test: Comparative in vitro antibacterial activity of compound with trimethoprim against Shigella flexneri CN6007; format: functional; outline: as §1
[3] = system: Mycolicibacterium smegmatis; test: Comparative in vitro antibacterial activity of compound with trimethoprim against Mycobacterium smegmatis S 3254; format: functional; outline: as §1
[4] = Comparative in vitro antibacterial activity of compound with trimethoprim against Salmonella typhi CN512; format: functional, salmonella typhosa; outline: as §2
Serratia marcescens = test: Comparative in vitro antibacterial activity of compound with trimethoprim against Serratia marcescens CN2398; format: functional; outline: as §1
Streptococcus pyogenes = test: Comparative in vitro antibacterial activity of compound with trimethoprim against Streptococcus pyogenes CN10; format: functional; outline: as §1
Proteus vulgaris = test: Comparative in vitro antibacterial activity of compound with trimethoprim against Proteus vulgaris CN329; format: functional; outline: as §1
Streptococcus agalactiae = test: Comparative in vitro antibacterial activity of compound with trimethoprim against Streptococcus agalactiae CN1143; format: functional; outline: as §1
Pasteurella multocida = test: Comparative in vitro antibacterial activity of compound with trimethoprim against Pasteurella multocida ATCC 6587; format: functional; outline: as §1
Citrobacter freundii = test: Comparative in vitro antibacterial activity of compound with trimethoprim against Citrobacter freundii 2200/77; format: functional; outline: as §1
Klebsiella pneumoniae = test: Comparative in vitro antibacterial activity of compound with trimethoprim against Klebsiella pneumoniae CN3632; format: functional; outline: as §1
Klebsiella aerogenes = test: Comparative in vitro antibacterial activity of compound with trimethoprim against Enterobacter aerogenes 2200/86; format: functional; outline: as §1
Salmonella typhimurium = test: Comparative in vitro antibacterial activity of compound with trimethoprim against Salmonella Typhimurium S 8587; format: functional, Salmonella enterica subsp. enterica serovar Typhimurium; settings: Salmonella enterica; outline: as §1
Dihydrofolate reductase = molecular target: T1, Dihydrofolate reductase (Rattus norvegicus, UniProt Q920D2); test: Inhibitory activity against Dihydrofolate reductase in rat liver; format: tissue-based; settings: read-out: I50
T1 sequence (Q920D2 whole entry): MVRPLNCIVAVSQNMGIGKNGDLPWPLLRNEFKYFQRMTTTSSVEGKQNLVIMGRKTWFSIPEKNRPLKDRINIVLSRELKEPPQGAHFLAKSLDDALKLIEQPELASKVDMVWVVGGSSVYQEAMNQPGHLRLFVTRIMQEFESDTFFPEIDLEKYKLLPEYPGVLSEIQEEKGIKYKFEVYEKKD

[5] = Dissociation constent of compound at 20 degree C; format: ADME

Row | SMILES | pKa [1] | MIC (Staphylococcus aureus) [µg/mL] | MIC (Vibrio cholerae) [µg/mL] | MIC (Proteus mirabilis) [µg/mL] | MIC (Enterococcus faecalis) [µg/mL] | MIC [2] [µg/mL] | MIC (Escherichia coli) [µg/mL] | MIC (Shigella flexneri) [µg/mL] | MIC [3] [µg/mL] | MIC [4] [µg/mL] | MIC (Serratia marcescens) [µg/mL] | MIC (Streptococcus pyogenes) [µg/mL] | MIC (Proteus vulgaris) [µg/mL] | MIC (Streptococcus agalactiae) [µg/mL] | MIC (Pasteurella multocida) [µg/mL] | MIC (Citrobacter freundii) [µg/mL] | MIC (Klebsiella pneumoniae) [µg/mL] | MIC (Klebsiella aerogenes) [µg/mL] | MIC (Salmonella typhimurium) [µg/mL] | IC50 (Dihydrofolate reductase) [µM] | also measured
1 | COc1ccc2ccccc2n1 | 3.16 | – | – | – | – | – | – | – | – | – | – | – | – | – | – | – | – | – | – | – | –
2 | Cc1cc(N(C)C)nc2ccc(Cc3cnc(N)nc3N)cc12 | – | 3 (≈ 9.73 µM) | 1 (≈ 3.24 µM) | 3 (≈ 9.73 µM) | 3 (≈ 9.73 µM) | 10 (≈ 32.4 µM) | 3 (≈ 9.73 µM) | 10 (≈ 32.4 µM) | 1 (≈ 3.24 µM) | 10 (≈ 32.4 µM) | 3 (≈ 9.73 µM) | 10 (≈ 32.4 µM) | 3 (≈ 9.73 µM) | 10 (≈ 32.4 µM) | 1 (≈ 3.24 µM) | 10 (≈ 32.4 µM) | 10 (≈ 32.4 µM) | 3 (≈ 9.73 µM) | 10 (≈ 32.4 µM) | – | –
3 | COc1cc(C)c2ccc(Cc3cnc(N)nc3N)cc2n1 | – | 10 (≈ 33.9 µM) | 3 (≈ 10.2 µM) | 30 (≈ 102 µM) | 3 (≈ 10.2 µM) | > 100 | 300 (≈ 1020 µM) | 300 (≈ 1020 µM) | 3 (≈ 10.2 µM) | 1000 (≈ 3390 µM) | > 100 | 3 (≈ 10.2 µM) | 30 (≈ 102 µM) | 3 (≈ 10.2 µM) | 10 (≈ 33.9 µM) | 100 (≈ 339 µM) | 100 (≈ 339 µM) | 300 (≈ 1020 µM) | 100 (≈ 339 µM) | 4.5 | –
4 | CCCCCc1cc(OC)c2cc(Cc3cnc(N)nc3N)cc(OC)c2n1 | – | 0.3 (≈ 0.786 µM) | 3 (≈ 7.86 µM) | 30 (≈ 78.6 µM) | 1 (≈ 2.62 µM) | 10 (≈ 26.2 µM) | 10 (≈ 26.2 µM) | 30 (≈ 78.6 µM) | 10 (≈ 26.2 µM) | 30 (≈ 78.6 µM) | 30 (≈ 78.6 µM) | 3 (≈ 7.86 µM) | 100 (≈ 262 µM) | 0.3 (≈ 0.786 µM) | 10 (≈ 26.2 µM) | 10 (≈ 26.2 µM) | 30 (≈ 78.6 µM) | 10 (≈ 26.2 µM) | 30 (≈ 78.6 µM) | – | –
5 | COc1cccc2cccnc12 | 4.99 | – | – | – | – | – | – | – | – | – | – | – | – | – | – | – | – | – | – | – | –
6 | Cc1cc(N2CCOCC2)nc2c(C)cc(Br)cc12 | 6.37 | – | – | – | – | – | – | – | – | – | – | – | – | – | – | – | – | – | – | – | –
7 | COc1cc(C)nc2c(OC)cc(Br)cc12 | 6.39 | – | – | – | – | – | – | – | – | – | – | – | – | – | – | – | – | – | – | – | –
8 | Cc1cc(N2CCOCC2)nc2c(C)cc(Cc3cnc(N)nc3N)cc12 | – | 0.3 (≈ 0.823 µM) | 3 (≈ 8.23 µM) | 30 (≈ 82.3 µM) | 0.3 (≈ 0.823 µM) | 3 (≈ 8.23 µM) | 30 (≈ 82.3 µM) | 30 (≈ 82.3 µM) | 3 (≈ 8.23 µM) | 30 (≈ 82.3 µM) | 100 (≈ 274 µM) | 1 (≈ 2.74 µM) | 100 (≈ 274 µM) | 0.3 (≈ 0.823 µM) | 10 (≈ 27.4 µM) | 10 (≈ 27.4 µM) | 10 (≈ 27.4 µM) | 30 (≈ 82.3 µM) | 30 (≈ 82.3 µM) | 410 | –
9 | Cc1cc(N2CCOCC2)nc2cc(Cc3cnc(N)nc3N)ccc12 | – | 3 (≈ 8.56 µM) | 10 (≈ 28.5 µM) | > 30 | 3 (≈ 8.56 µM) | > 100 | 300 (≈ 856 µM) | 1000 (≈ 2850 µM) | 3 (≈ 8.56 µM) | 10000 (≈ 28500 µM) | > 10 | 10 (≈ 28.5 µM) | > 100 | 30 (≈ 85.6 µM) | 300 (≈ 856 µM) | 100 (≈ 285 µM) | 300 (≈ 856 µM) | 300 (≈ 856 µM) | 1000 (≈ 2850 µM) | 16 | –
10 | COc1cc(C)nc2c(OC)cc(Cc3cnc(N)nc3N)cc12 | – | 0.3 (≈ 0.922 µM) | 1 (≈ 3.07 µM) | 10 (≈ 30.7 µM) | 1 (≈ 3.07 µM) | 10 (≈ 30.7 µM) | 3 (≈ 9.22 µM) | 3 (≈ 9.22 µM) | 3 (≈ 9.22 µM) | 10 (≈ 30.7 µM) | 3 (≈ 9.22 µM) | 0.3 (≈ 0.922 µM) | 3 (≈ 9.22 µM) | 1 (≈ 3.07 µM) | 3 (≈ 9.22 µM) | 3 (≈ 9.22 µM) | 10 (≈ 30.7 µM) | 10 (≈ 30.7 µM) | 3 (≈ 9.22 µM) | 49 | –
11 | Cc1cc(N(C)C)nc2c(C)cc(Cc3cnc(N)nc3N)cc12 | – | 1 (≈ 3.1 µM) | 1 (≈ 3.1 µM) | 10 (≈ 31 µM) | 1 (≈ 3.1 µM) | 30 (≈ 93 µM) | 10 (≈ 31 µM) | 10 (≈ 31 µM) | 3 (≈ 9.3 µM) | 3 (≈ 9.3 µM) | 10 (≈ 31 µM) | 3 (≈ 9.3 µM) | 10 (≈ 31 µM) | 1 (≈ 3.1 µM) | 3 (≈ 9.3 µM) | 10 (≈ 31 µM) | 3 (≈ 9.3 µM) | 10 (≈ 31 µM) | 10 (≈ 31 µM) | 280 | –
12 | COc1cc(Br)cc2c(N(C)C)cc(C)nc12 | 8.18 | – | – | – | – | – | – | – | – | – | – | – | – | – | – | – | – | – | – | – | –
13 | COc1cc(Cc2cnc(N)nc2N)cc2c(N(C)C)cc(C)nc12 | – | 30 (≈ 88.6 µM) | 10 (≈ 29.5 µM) | > 30 | 100 (≈ 295 µM) | 30 (≈ 88.6 µM) | > 10 | 30 (≈ 88.6 µM) | 100 (≈ 295 µM) | 100 (≈ 295 µM) | > 300 | 10 (≈ 29.5 µM) | > 100 | 30 (≈ 88.6 µM) | 100 (≈ 295 µM) | > 300 | > 300 | 300 (≈ 886 µM) | 100 (≈ 295 µM) | 70 | –
14 | Cc1cc(N(C)C)nc2ccc(Br)cc12 | 7.34 | – | – | – | – | – | – | – | – | – | – | – | – | – | – | – | – | – | – | – | –
15 | Brc1ccc2ncccc2c1 | – | – | – | – | – | – | – | – | – | – | – | – | – | – | – | – | – | – | – | – | pKa [5]: 3.91
16 | COc1cc(C)c2cc(Cc3cnc(N)nc3N)cc(C)c2n1 | – | 1 (≈ 3.23 µM) | 3 (≈ 9.7 µM) | 10 (≈ 32.3 µM) | 1 (≈ 3.23 µM) | 100 (≈ 323 µM) | 10 (≈ 32.3 µM) | 30 (≈ 97 µM) | 3 (≈ 9.7 µM) | 10 (≈ 32.3 µM) | 10 (≈ 32.3 µM) | 3 (≈ 9.7 µM) | 30 (≈ 97 µM) | 1 (≈ 3.23 µM) | 10 (≈ 32.3 µM) | 30 (≈ 97 µM) | 10 (≈ 32.3 µM) | 30 (≈ 97 µM) | 30 (≈ 97 µM) | 62 | –
17 | COc1cc(C)c2cc(Br)cc(C)c2n1 | 2.96 | – | – | – | – | – | – | – | – | – | – | – | – | – | – | – | – | – | – | – | –
18 | Nc1ccnc2ccccc12 [QUINOLIN-4-AMINE] | – | – | – | – | – | – | – | – | – | – | – | – | – | – | – | – | – | – | – | – | pKa [5]: 9.13
